From ChEMBL document CHEMBL1140683, “N-4-Pyrimidinyl-1H-indazol-4-amine inhibitors of Lck: indazoles as phenol isosteres with improved pharmacokinetics” (Bioorg Med Chem Lett, 2007)

Experiments:
[1] = molecular target: Proto-oncogene tyrosine-protein kinase LCK (Mus musculus, UniProt P06240); test: Inhibition of murine Lck by TR-FRET assay
[2] = molecular target: Tyrosine-protein kinase BTK (Homo sapiens, UniProt Q06187); test: Inhibition of Btk
[3] = molecular target: Tyrosine-protein kinase Lck (Homo sapiens, UniProt P06239); test: Inhibition of human Lck by TR-FRET assay
[4] = molecular target: T1, Tyrosine-protein kinase TXK (Homo sapiens, UniProt P42681); test: Inhibition of Txk
T1 sequence (P42681 whole entry): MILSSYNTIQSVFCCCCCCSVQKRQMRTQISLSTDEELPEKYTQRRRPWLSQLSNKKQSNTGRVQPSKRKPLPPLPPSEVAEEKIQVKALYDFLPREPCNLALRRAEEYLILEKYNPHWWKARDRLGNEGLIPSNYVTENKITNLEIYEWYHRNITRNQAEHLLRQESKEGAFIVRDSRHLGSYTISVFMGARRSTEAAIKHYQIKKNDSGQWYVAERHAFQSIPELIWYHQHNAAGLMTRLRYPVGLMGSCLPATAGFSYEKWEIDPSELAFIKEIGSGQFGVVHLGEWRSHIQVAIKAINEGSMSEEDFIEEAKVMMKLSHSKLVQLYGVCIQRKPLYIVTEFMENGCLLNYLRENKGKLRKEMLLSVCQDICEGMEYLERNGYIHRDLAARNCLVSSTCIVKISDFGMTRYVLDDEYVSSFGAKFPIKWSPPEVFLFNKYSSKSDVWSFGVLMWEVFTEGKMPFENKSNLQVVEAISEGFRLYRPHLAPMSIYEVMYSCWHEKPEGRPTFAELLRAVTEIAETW

[5] = molecular target: Tyrosine-protein kinase Lyn (Homo sapiens, UniProt P07948); test: Inhibition of Lyn
[6] = AUC (0 to t) in BALB/c mouse at 1 mg/kg, po; format: ADME, organism-based; design: dose 1 mg/kg, route oral; conditions: plasma
In short: (§1)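 Blood sampled over 8 h. Plasma protein-precipitated with acetonitrile, dried under nitrogen, reconstituted in 10:90 acetonitrile:water. Quantified by LC-MS/MS on an ODS3 column with a 0.1% formic acid water/acetonitrile gradient.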

[7] = Plasma clearance in BALB/c mouse at 1 mg/kg, iv; format: ADME, organism-based; design: dose 1 mg/kg, route intravenous; in short: as §1
[8] = Half life in BALB/c mouse at 1 mg/kg, iv; format: ADME, organism-based; design: dose 1 mg/kg, route intravenous; conditions: in vivo; in short: as §1
[9] = Volume of distribution at steady state in BALB/c mouse at 1 mg/kg, iv; format: ADME, organism-based; design: dose 1 mg/kg, route intravenous; conditions: in vivo, read-out: Vdss; in short: as §1
[10] = molecular target: Tyrosine-protein kinase SYK (Homo sapiens, UniProt P43405)
[11] = AUC (0 to t) in BALB/c mouse at 1 mg/kg, iv; format: ADME, organism-based; design: dose 1 mg/kg, route intravenous; conditions: plasma; in short: as §1
[12] = Oral bioavailability in BALB/c mouse at 1 mg/kg, po; format: ADME, organism-based; conditions: in vivo; in short: as §1
[13] = AUC (0 to t) in BALB/c mouse at 2.5 mg/kg, iv; format: ADME, organism-based; design: dose 2.5 mg/kg, route intravenous; conditions: plasma; in short: as §1
[14] = Plasma clearance in BALB/c mouse at 2.5 mg/kg, iv; format: ADME, organism-based; design: dose 2.5 mg/kg, route intravenous; in short: as §1
[15] = Oral bioavailability in BALB/c mouse at 10 mg/kg, po; format: ADME, organism-based; conditions: in vivo; in short: as §1
[16] = AUC (0 to t) in BALB/c mouse at 10 mg/kg, po; format: ADME, organism-based; design: dose 10 mg/kg, route oral; conditions: plasma; in short: as §1
[17] = Half life in BALB/c mouse at 2.5 mg/kg, iv; format: ADME, organism-based; design: dose 2.5 mg/kg, route intravenous; conditions: in vivo; in short: as §1
[18] = Volume of distribution at steady state in BALB/c mouse at 2.5 mg/kg, iv; format: ADME, organism-based; design: dose 2.5 mg/kg, route intravenous; conditions: in vivo, read-out: Vdss; in short: as §1

Sequence of Tyrosine-protein kinase Lyn (P07948 whole entry): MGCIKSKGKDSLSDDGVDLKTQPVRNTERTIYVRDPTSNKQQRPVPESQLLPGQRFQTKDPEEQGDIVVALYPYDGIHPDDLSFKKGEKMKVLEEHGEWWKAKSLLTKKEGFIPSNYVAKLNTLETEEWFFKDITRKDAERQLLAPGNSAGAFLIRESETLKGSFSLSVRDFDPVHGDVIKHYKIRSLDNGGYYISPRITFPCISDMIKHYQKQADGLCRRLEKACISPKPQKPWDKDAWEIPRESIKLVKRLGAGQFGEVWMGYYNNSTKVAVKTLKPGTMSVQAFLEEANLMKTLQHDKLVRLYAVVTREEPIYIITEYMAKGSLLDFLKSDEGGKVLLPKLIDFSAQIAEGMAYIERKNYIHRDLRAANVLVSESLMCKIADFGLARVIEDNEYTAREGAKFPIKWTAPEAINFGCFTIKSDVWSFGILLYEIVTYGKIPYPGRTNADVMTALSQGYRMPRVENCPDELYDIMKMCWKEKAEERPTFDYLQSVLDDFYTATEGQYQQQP
Sequence of Proto-oncogene tyrosine-protein kinase LCK (P06240 whole entry): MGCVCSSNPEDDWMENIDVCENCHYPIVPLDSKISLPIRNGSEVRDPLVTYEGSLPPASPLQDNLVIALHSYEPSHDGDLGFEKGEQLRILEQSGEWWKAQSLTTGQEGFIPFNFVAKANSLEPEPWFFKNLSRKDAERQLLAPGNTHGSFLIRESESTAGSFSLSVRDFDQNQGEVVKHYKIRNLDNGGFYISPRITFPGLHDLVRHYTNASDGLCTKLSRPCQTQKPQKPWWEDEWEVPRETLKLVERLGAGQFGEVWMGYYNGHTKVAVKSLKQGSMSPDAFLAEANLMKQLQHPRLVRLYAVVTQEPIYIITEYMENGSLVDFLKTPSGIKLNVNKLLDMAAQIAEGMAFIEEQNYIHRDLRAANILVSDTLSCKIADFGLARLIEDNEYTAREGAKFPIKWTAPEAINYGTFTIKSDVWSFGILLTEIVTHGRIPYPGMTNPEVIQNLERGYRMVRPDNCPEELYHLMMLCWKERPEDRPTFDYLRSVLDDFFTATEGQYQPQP
Sequence of Tyrosine-protein kinase BTK (Q06187 whole entry): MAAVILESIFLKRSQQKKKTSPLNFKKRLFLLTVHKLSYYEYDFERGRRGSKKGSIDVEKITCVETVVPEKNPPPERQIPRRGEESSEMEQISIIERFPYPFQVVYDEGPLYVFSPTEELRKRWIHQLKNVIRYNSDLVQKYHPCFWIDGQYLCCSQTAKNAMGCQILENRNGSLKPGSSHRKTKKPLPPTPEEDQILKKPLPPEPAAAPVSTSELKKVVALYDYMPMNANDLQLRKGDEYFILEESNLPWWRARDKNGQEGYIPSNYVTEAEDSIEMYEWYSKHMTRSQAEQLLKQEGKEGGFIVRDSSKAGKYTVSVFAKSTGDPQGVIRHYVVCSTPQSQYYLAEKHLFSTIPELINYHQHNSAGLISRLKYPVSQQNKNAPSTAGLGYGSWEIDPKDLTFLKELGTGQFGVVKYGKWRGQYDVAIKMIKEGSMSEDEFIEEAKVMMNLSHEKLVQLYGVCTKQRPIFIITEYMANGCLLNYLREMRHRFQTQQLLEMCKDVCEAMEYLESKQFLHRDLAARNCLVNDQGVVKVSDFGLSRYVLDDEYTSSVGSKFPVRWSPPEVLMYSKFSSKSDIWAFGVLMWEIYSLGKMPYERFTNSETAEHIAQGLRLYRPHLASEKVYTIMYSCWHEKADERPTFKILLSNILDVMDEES
Sequence of Tyrosine-protein kinase Lck (P06239 whole entry): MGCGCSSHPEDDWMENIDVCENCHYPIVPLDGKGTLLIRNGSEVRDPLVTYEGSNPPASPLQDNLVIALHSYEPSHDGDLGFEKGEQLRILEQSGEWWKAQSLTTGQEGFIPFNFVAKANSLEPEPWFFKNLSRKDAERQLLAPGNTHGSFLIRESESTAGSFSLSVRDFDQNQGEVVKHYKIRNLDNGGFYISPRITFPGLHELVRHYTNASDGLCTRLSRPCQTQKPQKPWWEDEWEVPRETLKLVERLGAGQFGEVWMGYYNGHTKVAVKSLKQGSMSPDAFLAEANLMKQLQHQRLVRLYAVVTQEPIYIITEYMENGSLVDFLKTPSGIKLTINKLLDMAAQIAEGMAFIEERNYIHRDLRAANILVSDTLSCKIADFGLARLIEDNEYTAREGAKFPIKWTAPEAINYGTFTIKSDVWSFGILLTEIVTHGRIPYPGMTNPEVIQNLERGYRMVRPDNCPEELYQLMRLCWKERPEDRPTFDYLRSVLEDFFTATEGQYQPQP

IC50 [1] [nM]	Structure (SMILES)	also measured
1300	Cc1ccc(C(N)=O)cc1Nc1ccnc(Nc2cccc(C(N)=O)c2)n1	–
100	NC(=O)c1cccc(Nc2nccc(Nc3cccc4[nH]ncc34)n2)c1 [GW782612X]	–
97	Cc1ccc(N)cc1Nc1ccnc(Nc2cccc(C(N)=O)c2)n1	–
520	Cc1cc(Nc2ccnc(Nc3cccc(C(N)=O)c3)n2)c2cn[nH]c2c1	–
130	NC(=O)c1cccc(Nc2nccc(Nc3cccc(O)c3)n2)c1	–
1100	NC(=O)c1cccc(Nc2nccc(Nc3ccc(F)cc3F)n2)c1	–
3000	NC(=O)c1cccc(Nc2nccc(Nc3ccc4ncsc4c3)n2)c1	–
270	Cc1ccc(F)cc1Nc1ccnc(Nc2cccc(C(N)=O)c2)n1	–
55	Cc1ccc(Nc2ccnc(Nc3cccc(C(N)=O)c3)n2)c2cn[nH]c12	–
89	Cc1ccccc1Nc1ccnc(Nc2cccc(C(N)=O)c2)n1	–
73	Cc1cc(O)cc(Nc2ccnc(Nc3cccc(C(N)=O)c3)n2)c1	–
13	Cc1ccc(O)cc1Nc1ccnc(Nc2cccc(C(N)=O)c2)n1	IC50 [2]: 9 nM; IC50 [3]: 14 nM; IC50 [4]: 2 nM; IC50 [5]: 3 nM
4400	NC(=O)c1cccc(Nc2nccc(Nc3ccc4nn[nH]c4c3)n2)c1	–
2700	COc1cccc(Nc2ccnc(Nc3cccc(C(N)=O)c3)n2)c1	–
54	COc1ccc(C)c(Nc2ccnc(Nc3cccc(S(N)(=O)=O)c3)n2)c1	–
19	Cc1ccc2[nH]ncc2c1Nc1ccnc(Nc2cccc(S(N)(=O)=O)c2)n1	IC50 [2]: 69 nM; AUC(0-t) [6]: 190 ng·h/mL; clearance [7]: 22.4 mL/min/kg; half-life [8]: 31.8 min; Vd [9]: 0.7 L/kg; IC50 [10]: 620 nM; IC50 [4]: 220 nM; AUC(0-t) [11]: 743 ng·h/mL; bioavailability [12]: 25%; IC50 [5]: 430 nM
350	NS(=O)(=O)c1cccc(Nc2nccc(Nc3ccc(F)cc3F)n2)c1	–
880	CC(C)c1ccc(O)cc1Nc1ccnc(Nc2cccc(C(N)=O)c2)n1	–
1800	Cn1cnc2cc(Nc3ccnc(Nc4cccc(C(N)=O)c4)n3)ccc21	–
7700	Cc1ccc(NS(C)(=O)=O)cc1Nc1ccnc(Nc2cccc(C(N)=O)c2)n1	–

IC50 [1] [nM]	Structure (SMILES)	also measured
3300	NC(=O)c1cccc(Nc2nccc(Nc3cccc(F)c3)n2)c1	–
190	Cc1ccc(Nc2ccnc(Nc3cccc(C(N)=O)c3)n2)cc1O	–
100	Cc1cccc(O)c1Nc1ccnc(Nc2cccc(C(N)=O)c2)n1	–
9300	Cc1ccc(C(=O)N(C)C)cc1Nc1ccnc(Nc2cccc(C(N)=O)c2)n1	–
16000	Cn1cnc2ccc(Nc3ccnc(Nc4cccc(C(N)=O)c4)n3)cc21	–
8200	Cn1ncc2ccc(Nc3ccnc(Nc4cccc(C(N)=O)c4)n3)cc21	–
560	NC(=O)c1cccc(Nc2nccc(Nc3cccc4ncccc34)n2)c1	–
86	COc1ccc(C)c(Nc2ccnc(Nc3cccc(C(N)=O)c3)n2)c1	–
41	NC(=O)c1cccc(Nc2nccc(Nc3cc(O)ccc3Br)n2)c1	–
380	Cc1ccc(Cl)cc1Nc1ccnc(Nc2cccc(C(N)=O)c2)n1	–
1600	Cn1ncc2c(Nc3ccnc(Nc4cccc(C(N)=O)c4)n3)cccc21	–
3000	NC(=O)c1cccc(Nc2nccc(Nc3ccc4[nH]ncc4c3)n2)c1	–
3400	Cc1ccc(CN)cc1Nc1ccnc(Nc2cccc(C(N)=O)c2)n1	–
5600	Cc1nc2c(Nc3ccnc(Nc4cccc(C(N)=O)c4)n3)cccc2[nH]1	–
1800	CC(=O)N(C)c1cccc(Nc2ccnc(Nc3cccc(C(N)=O)c3)n2)c1	–
2800	Cc1ccc2c(cnn2C)c1Nc1ccnc(Nc2cccc(C(N)=O)c2)n1	–
40	Cc1cc(O)ccc1Nc1ccnc(Nc2cccc(C(N)=O)c2)n1	–
1400	NC(=O)c1cccc(Nc2nccc(Nc3cccc4cn[nH]c34)n2)c1	–
33	NS(=O)(=O)c1cccc(Nc2nccc(Nc3cccc4[nH]ncc34)n2)c1	–

Structure (SMILES)	IC50 [1] [nM]	also measured
NC(=O)c1cccc(Nc2nccc(Nc3cccc4nn[nH]c34)n2)c1	490	–
Cc1ccc(O)cc1Nc1ccnc(Nc2cccc(S(N)(=O)=O)c2)n1	8.5	AUC(0-t) [13]: 635 ng·h/mL; clearance [14]: 65.5 mL/min/kg; bioavailability [15]: < 1%; AUC(0-t) [16]: 2 ng·h/mL; IC50 [10]: 4 nM; half-life [17]: 7.2 min; Vd [18]: 0.3 L/kg; IC50 [4]: 0.4 nM; IC50 [5]: 1 nM
Cc1ccc2[nH]ncc2c1Nc1ccnc(Nc2cccc(C(N)=O)c2)n1	12	IC50 [2]: 97 nM; IC50 [10]: 220 nM; IC50 [4]: 28 nM; IC50 [5]: 40 nM
